For 1 compound, EC50, max activation and Activity results are on record in ChEMBL document CHEMBL4354876, “A Selective Modulator of Peroxisome Proliferator-Activated Receptor γ with an Unprecedented Binding Mode” (J Med Chem, 2020).

Each structure is given as a SMILES string. Activity calls are given as the source filed them. The calls are words filed in the database; no cut-off is given here.

For series [1], the target named is T1, Peroxisome proliferator-activated receptor alpha (Homo sapiens, UniProt Q07869).
T1 sequence (Q07869 whole entry): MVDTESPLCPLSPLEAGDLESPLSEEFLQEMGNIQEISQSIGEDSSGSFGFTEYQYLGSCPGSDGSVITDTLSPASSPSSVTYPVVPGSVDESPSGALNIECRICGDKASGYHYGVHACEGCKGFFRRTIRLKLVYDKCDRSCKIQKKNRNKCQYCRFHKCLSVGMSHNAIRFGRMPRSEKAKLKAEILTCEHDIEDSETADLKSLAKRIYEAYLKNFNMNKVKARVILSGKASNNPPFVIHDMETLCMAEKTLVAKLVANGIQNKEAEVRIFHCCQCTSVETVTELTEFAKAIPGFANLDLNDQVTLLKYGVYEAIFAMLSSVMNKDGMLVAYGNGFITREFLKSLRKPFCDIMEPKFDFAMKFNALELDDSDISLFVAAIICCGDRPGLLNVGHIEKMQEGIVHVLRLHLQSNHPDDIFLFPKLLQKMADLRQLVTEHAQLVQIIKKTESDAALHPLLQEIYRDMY
In words: Partial agonist activity at Gal4-fused PPARalpha LBD (unknown origin) expressed in HEK293T cells after 14 to 16 hrs by dual-Glo luciferase assay. Type of series: cell-based. An outline of the steps: (§1)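 Gal4 hybrid reporter assay in transiently transfected HEK293T cells. Constructs fuse the yeast Gal4 DNA-binding domain to the human receptor LBD. Firefly luciferase is the reporter. Constitutive renilla luciferase monitors transfection efficiency and toxicity. EC50 and maximal relative activation are reported as mean±S.E.M., n≥3.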

In series [2] the target is T2, Peroxisome proliferator-activated receptor gamma (Homo sapiens, UniProt P37231).
T2 sequence (P37231 whole entry): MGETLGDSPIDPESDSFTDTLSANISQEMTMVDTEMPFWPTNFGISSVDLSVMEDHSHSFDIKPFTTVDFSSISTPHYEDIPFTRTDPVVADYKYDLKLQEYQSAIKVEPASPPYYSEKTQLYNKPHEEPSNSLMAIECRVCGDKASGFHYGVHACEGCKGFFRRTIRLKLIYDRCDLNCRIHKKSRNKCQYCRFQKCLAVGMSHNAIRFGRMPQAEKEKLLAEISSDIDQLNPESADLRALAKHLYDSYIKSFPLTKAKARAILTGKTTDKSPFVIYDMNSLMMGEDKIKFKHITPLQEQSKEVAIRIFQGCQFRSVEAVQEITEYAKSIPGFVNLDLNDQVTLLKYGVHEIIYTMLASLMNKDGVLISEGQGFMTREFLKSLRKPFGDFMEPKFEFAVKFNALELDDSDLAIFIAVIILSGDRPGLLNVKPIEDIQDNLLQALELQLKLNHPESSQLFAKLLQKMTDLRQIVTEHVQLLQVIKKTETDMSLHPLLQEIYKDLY
The experiment in a line: Partial agonist activity at Gal4-fused PPARgamma LBD (unknown origin) expressed in HEK293T cells after 14 to 16 hrs by dual-Glo luciferase assay. Format: cell-based. An outline of the steps: as §1

The target of series [3] is T3, Peroxisome proliferator-activated receptor gamma (Homo sapiens) (UniProt P37231).
T3 sequence (whole entry): T2 sequence (P37231 whole entry)
The experiment in a line: Partial agonist activity at Gal4-fused PPARgamma LBD (unknown origin) expressed in HEK293T cells after 14 to 16 hrs by dual-Glo luciferase assay relative to pioglitazone. Type of series: cell-based. An outline of the steps:
as §1

For series [4], the target named is T4, Peroxisome proliferator-activated receptor delta (Homo sapiens) (UniProt Q03181).
T4 sequence (whole entry): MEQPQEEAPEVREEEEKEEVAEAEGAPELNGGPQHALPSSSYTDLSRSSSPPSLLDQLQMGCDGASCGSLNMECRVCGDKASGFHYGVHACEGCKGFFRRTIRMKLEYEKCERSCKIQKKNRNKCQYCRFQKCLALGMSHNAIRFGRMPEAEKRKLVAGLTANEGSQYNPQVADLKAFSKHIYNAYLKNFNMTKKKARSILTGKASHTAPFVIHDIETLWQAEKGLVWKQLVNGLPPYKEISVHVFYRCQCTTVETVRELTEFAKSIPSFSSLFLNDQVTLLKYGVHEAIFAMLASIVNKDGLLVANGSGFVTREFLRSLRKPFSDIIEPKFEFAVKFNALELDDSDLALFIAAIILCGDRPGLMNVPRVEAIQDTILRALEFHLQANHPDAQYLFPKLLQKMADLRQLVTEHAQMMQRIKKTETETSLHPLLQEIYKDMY
In words: Partial agonist activity at Gal4-fused PPARdelta LBD (unknown origin) expressed in HEK293T cells after 14 to 16 hrs by dual-Glo luciferase assay relative to L165041. Format: cell-based. An outline of the steps: as §1

In series [5] the target is Retinoid X receptor (Homo sapiens) (UniProt P28702+P48443+P19793). The experiment in a line: Agonist activity at RXR (unknown origin) at 10 uM. Format: protein assay.
A short description of series [6]: Partial agonist activity at recombinant PPARgamma LBD/N-terminal GFP-fused RXRalpha mutant LBD (unknown origin) assessed as increase in biotinylated-SRC1 peptide recruitment measured after 2 hrs by HTRF assay. Set-up: species or system Homo sapiens. An outline of the steps:
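Cell-free HTRF assay of coactivator peptide recruitment (CBP or SRC-1) to the recombinant PPARγ:RXRα heterodimer.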
In general terms: TR-FRET usually uses a lanthanide donor and a delayed reading to cut background.

Series [7] addresses T2, Peroxisome proliferator-activated receptor gamma. The experiment in a line: Selective modulation of PPARgamma in human HepG2 cells assessed as induction of ANGPTL4 mRNA expression at 1 uM measured after 12 hrs by qPCR analysis. Format: cell-based. Conditions: hepg2, 12 h. An outline of the steps: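 HepG2 cells were incubated with test compound at 1 µM. mRNA of the PPARγ target genes adiponectin and ANGPTL4 was quantified. Mean±S.E.M., n≥3.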
For orientation: In qPCR the cycle at which signal appears reflects the starting amount.

In series [8] the test system is NHDF. The experiment in a line: Induction of adipogenesis in NHDF assessed as reduction in fibroblast differentiation into matured adipocytes at 0.2 to 20 uM administered on day 3 of differentiation 1 and day 5 of differentiation 2 followed by media refreshment at 2 days interval up to 13 days and measured on day 14 by Oil red O staining based light microscopic analysis. Type of series: cell-based. Conditions: human. An outline of the steps: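 Primary human fibroblasts (NHDF) were differentiated to mature adipocytes and treated with ligand or DMSO; the test compound was used at 0.2, 2 and 20 µM and the reference at 2 µM. Lipid accumulation was read by Oil Red O staining, with four replicates.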

Sequence of Retinoid X receptor (Homo sapiens) (P19793 whole entry, looked up, the tested form may be a part): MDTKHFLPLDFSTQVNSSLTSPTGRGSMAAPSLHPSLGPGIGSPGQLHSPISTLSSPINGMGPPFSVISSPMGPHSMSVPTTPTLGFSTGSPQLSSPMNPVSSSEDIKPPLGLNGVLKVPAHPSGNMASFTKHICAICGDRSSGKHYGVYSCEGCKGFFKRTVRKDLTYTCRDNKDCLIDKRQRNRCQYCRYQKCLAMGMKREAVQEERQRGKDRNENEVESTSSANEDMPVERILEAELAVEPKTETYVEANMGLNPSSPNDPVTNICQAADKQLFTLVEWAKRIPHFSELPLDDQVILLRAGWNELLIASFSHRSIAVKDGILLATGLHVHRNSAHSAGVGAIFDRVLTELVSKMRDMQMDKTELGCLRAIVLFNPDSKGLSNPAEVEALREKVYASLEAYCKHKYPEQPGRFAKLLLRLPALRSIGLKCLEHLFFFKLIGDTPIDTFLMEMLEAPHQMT
Sequence of Retinoid X receptor (Homo sapiens) (P28702 whole entry, looked up, the tested form may be a part): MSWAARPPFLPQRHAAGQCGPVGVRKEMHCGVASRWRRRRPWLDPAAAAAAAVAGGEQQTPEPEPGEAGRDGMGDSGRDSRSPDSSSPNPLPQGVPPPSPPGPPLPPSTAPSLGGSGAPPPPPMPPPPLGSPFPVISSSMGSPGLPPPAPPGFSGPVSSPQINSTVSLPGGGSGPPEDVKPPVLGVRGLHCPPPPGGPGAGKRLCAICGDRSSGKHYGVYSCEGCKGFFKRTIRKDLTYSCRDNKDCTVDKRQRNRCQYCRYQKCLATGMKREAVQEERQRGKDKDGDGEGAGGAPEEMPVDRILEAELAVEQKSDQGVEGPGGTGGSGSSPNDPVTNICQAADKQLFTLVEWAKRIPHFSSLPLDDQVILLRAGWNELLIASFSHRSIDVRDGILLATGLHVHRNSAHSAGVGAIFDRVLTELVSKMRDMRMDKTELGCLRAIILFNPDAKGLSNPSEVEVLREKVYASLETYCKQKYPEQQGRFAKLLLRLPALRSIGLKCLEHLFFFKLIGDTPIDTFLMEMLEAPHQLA
Sequence of Retinoid X receptor (Homo sapiens) (P48443 whole entry, looked up, the tested form may be a part): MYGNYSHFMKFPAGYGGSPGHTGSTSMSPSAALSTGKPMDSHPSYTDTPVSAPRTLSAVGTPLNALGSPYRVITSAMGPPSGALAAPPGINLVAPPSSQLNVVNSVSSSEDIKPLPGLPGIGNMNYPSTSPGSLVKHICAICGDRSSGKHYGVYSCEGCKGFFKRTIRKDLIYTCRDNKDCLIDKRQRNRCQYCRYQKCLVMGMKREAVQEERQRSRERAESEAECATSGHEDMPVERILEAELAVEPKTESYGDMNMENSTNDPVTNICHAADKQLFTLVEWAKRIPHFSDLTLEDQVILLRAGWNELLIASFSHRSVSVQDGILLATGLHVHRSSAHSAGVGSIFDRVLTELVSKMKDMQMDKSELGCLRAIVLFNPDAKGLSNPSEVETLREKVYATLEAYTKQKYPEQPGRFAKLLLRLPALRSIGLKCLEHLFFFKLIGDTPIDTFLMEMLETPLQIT

With `CCCCCCC(Sc1nc2ccc(NS(=O)(=O)c3ccc(Cl)cc3Cl)cc2s1)C(=O)O` (stereo not drawn), the EC50 in series [1] was 0.5 µM; in series [2] it was 0.0022 µM; in series [6], 0.887 µM. For the same compound, the max activation in series [3] amounted to 67%; in series [4], 12%. In addition, the result in series [5] was inactive. For the same compound, the Activity result in series [7] was “Not Active”; in series [8], “Non-Toxic”.

For orientation: EC50 means the concentration giving half of the maximal effect.
